# Compounds with a hit are over-represented: about 2% of the library has one in this group of screens.
# HSP90 inh: inhibitors of HSP90 luciferase refolding in rabbit reticulocyte lysate | luciferase refolding luminescence, 3 h | 290,000 tested, 0.91% active | inhibition, % at 5.6 µM;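 active = inhibition above the screen-wide mean plus 3 SD, computed separately per campaign, cut at about 16% in these data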;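 also: 0% = DMSO wells and 100% = 60 µM geldanamycin wells; inhibitors lower the luminescence because luciferase stays unfolded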
# STAT1 blocker: reduces IFN-gamma driven STAT1 reporter signal; NIH 3T3 STAT1-luciferase reporter, luminescence; inhibition, % at 5.5 µM; 200,000 tested, 0.35% active;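 active = inhibition above a set limit, the mean inhibition across all tested compounds plus 3 SD, cut at about 34% in these data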;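 also: 0% = IFN-gamma with DMSO and 100% = IFN-gamma with 300 µM nifuroxazide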
# STAT3 inh-1: reduces IL-6 driven STAT3 reporter signal. inhibition, % at 5.5 µM. AID 862. 190,000 tested, 0.89% active. U3A cells, IL-6 STAT3-luciferase reporter, luminescence; host cell line lacks STAT1;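 active = inhibition above the mean inhibition across all screened compounds plus 3 SD, cut at about 44% in these data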;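 also: 0% = DMSO only wells and 100% = 100 µM nifuroxazide control wells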
# STAT3 act: STAT3 signaling activation; 190,000 tested, 0.91% active; activation (% of control), % at 5.6 µM; U3A cells, IL-6 STAT3-luciferase reporter, luminescence; 100% = signal with IL-6 EC80 alone;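 active = activation above the screen-wide mean of compound activation plus 3 SD, cut at about 130% in these data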;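 also: 0% = background luminescence of wells with medium and substrate only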
#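 Material: STAT3-luciferase reporter U3A cells. Controls: IL-6-treated wells, 100% activation. Read-out: % activation versus median of IL-6-stimulated wells. Probe or stimulus: IL-6 stimulus at 33 ng/mL final. Timing: compound 1 h, then IL-6 6 h at 37 °C. Signal: reporter luminescence signal.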
# STAT3 inh-2: STAT3 inhibition, confirmation assay | shares compounds with STAT3 inh-1 | U3A cells, IL-6 STAT3 luciferase reporter, luminescence; cell line lacks STAT1 | inhibition, % at 5.7 µM | 1,200 tested, 45% active | AID 1265;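 active = inhibition above the hit cutoff computed for the primary STAT3 screen, cut at about 44% in these data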;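 also: 0% = IL-6 plus DMSO and 100% = IL-6 plus nifuroxazide control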
# NFkB inh STAT3ct: inhibits NF-kappaB, counter-screen to STAT3 inhibitors | shares compounds with STAT3 inh-1 | 1,200 tested, 36% active | HEK293T NF-kB luciferase reporter, TNF-alpha induced | inhibition, % at 5.7 µM;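 active = inhibition above the mean of solvent-only control wells plus 3 SD, cutoff set per campaign, cut at about 13% in these data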;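 also: 0% = TNF-alpha with DMSO and 100% = TNF-alpha with MG high control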
# STAT1 inh STAT3c: counter-screen for STAT3 inhibitors: STAT1 inhibition. shares compounds with STAT3 inh-1. NIH 3T3 STAT1-luciferase reporter, IFN-gamma induced, luminescence. inhibition, % at 5.7 µM. 1,200 tested, 27% active;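 active = inhibition above the mean plus 3 SD of solvent-only control wells, limit set per screening run, cut at about 16% in these data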;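 also: 0% = DMSO with IFN-gamma and 100% = nifuroxazide control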
# HSP90 inh confirm: HSP90 inhibition, confirmation assay | AID 1846 | 2,300 tested, 64% active | inhibition, % at 5.9 µM | rabbit reticulocyte lysate, luciferase refolding luminescence, 3 h | shares compounds with HSP90 inh; in the data active = inhibition above about 18%;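 also: 0% = vehicle wells and 100% = reference inhibitor wells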
# luciferase ctr: counter-screen for HSP90 inhibitors: inhibitors of firefly luciferase; shares compounds with HSP90 inh; purified native firefly luciferase, luminescence; inhibition, % at 5.9 µM; 2,300 tested, 48% active;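 active = inhibition above the mean inhibition of all tested sample wells plus 3 SD, cut at about 10% in these data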;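 also: 0% = DMSO with luciferase and 100% = wells lacking luciferase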
# Target sequence (P08659 whole entry, looked up): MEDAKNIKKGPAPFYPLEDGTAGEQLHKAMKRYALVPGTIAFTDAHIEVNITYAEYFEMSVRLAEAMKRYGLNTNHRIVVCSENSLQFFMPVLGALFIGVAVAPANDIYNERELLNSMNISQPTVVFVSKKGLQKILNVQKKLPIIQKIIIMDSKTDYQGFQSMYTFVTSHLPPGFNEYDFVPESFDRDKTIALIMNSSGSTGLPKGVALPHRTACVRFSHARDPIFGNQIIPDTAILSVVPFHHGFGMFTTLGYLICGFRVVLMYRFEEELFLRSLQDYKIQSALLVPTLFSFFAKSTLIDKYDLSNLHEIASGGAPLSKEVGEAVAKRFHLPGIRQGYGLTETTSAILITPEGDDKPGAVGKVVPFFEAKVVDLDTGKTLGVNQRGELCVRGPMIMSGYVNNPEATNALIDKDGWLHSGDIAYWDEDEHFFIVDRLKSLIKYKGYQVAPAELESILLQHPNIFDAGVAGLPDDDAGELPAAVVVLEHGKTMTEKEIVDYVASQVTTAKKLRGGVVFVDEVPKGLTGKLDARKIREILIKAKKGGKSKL
# The depositor's hits bear a star; x = not tested or not shown.
SMILES,HSP90 inh,STAT1 blocker,STAT3 inh-1,STAT3 act,STAT3 inh-2,NFkB inh STAT3ct,STAT1 inh STAT3c,HSP90 inh confirm,luciferase ctr
COc1ccc(C(=O)Nc2ccccc2C(=O)Nc2cc(C)ccn2)cc1,0.4,x,x,x,x,x,x,x,x
CC(=O)/C(N=Nc1ccc2c(c1)OCCO2)=C(\C)O,25.4*,18.8,67.6*,44.3,-6.1,-9.7,-92.0,44.5*,55.5*
COc1ccc(C(=O)Nc2ccc(S(=O)(=O)N3CCCC3)cc2)cc1[N+](=O)[O-],1.3,x,x,x,x,x,x,x,x
Cc1ccc(NC(=O)Nc2ccnc(-c3cccnc3)n2)cc1,-2.2,19.0,66.2*,49.0,70.2*,1.5,22.7*,x,x
Cc1nc2sc(-c3ccccc3)cc2c(=O)[nH]1,16.7*,25.1,68.7*,44.5,35.0,-1.2,-42.5,x,x
CC(=O)Oc1ccc(C(=O)N2c3ccccc3NC(=O)C2C)cc1 (configuration not stated),0.1,x,x,x,x,x,x,x,x
Cc1ccc(Nc2nc(N)c3ccccc3n2)cc1Cl,7.5,x,x,x,x,x,x,x,x
COc1ccc(-c2cc(C(=O)Nc3c(C)n(C)n(-c4ccccc4)c3=O)c3ccccc3n2)cc1,-4.0,x,x,x,x,x,x,x,x
CCc1nc2oc3ccc(C)cc3c(=O)c2cc1C(=O)OC,0.7,x,x,x,x,x,x,x,x
CC(=O)N1CCN(c2ccc(NC(=O)COc3ccc(Cl)cc3Cl)cc2)CC1,1.0,6.7,60.5*,53.2,36.5,1.9,2.1,x,x
CCn1c(=O)c(C(=O)Nc2ncccc2C)c(O)c2ccccc21,1.0,1.4,8.3,94.8,x,x,x,x,x
Cc1ccc2nc(NC(=O)CSCC(=O)OCC(=O)c3ccccc3)sc2c1,65.6*,13.3,50.9*,58.0,56.6*,23.4*,24.3*,78.5*,-9.8
O=C(c1cnc2ccccc2n1)N1CCN(c2ccc(C(F)(F)F)cn2)CC1,-2.3,x,x,x,x,x,x,x,x
O=C1C(c2c(O)[nH]c3ccccc23)=Nc2ccccc21,-3.6,x,x,x,x,x,x,x,x
COc1ccc(CNC2CC(C)N(C)CC2C)cc1OC (configuration not stated),-0.7,x,x,x,x,x,x,x,x
CCCCC1C(=O)N(c2ccccc2)N(c2ccccc2)C1=O,3.1,-9.1,-7.1,108.3,x,x,x,x,x
Cc1ccc(-c2cc(C(=O)N3CCCC3)no2)cc1,20.1*,29.1,75.8*,39.0,48.0*,16.1*,-38.9,64.6*,52.4*
Cc1oc(-c2ccc(Cl)cc2)nc1CN1CCCC(C(=O)N2CCN(C(=O)c3ccco3)CC2)C1 (configuration not stated),-1.1,13.7,79.3*,38.3,72.3*,26.0*,11.6,x,x
COc1cc(OC)cc(C(=O)Nc2nnc(NC(=S)Nc3ccccc3)s2)c1,4.1,7.1,60.7*,49.8,58.9*,-14.1,-14.0,x,x
COc1ccc(-c2nsc3c(N4CCCC4)ncnc23)cc1,29.5*,-26.4,52.8*,60.4,25.5,5.0,-73.6,60.4*,41.5*
COc1ccc(NC(NC(=O)c2ccc(OC)cc2)C(Cl)(Cl)Cl)cc1 (configuration not stated),3.0,20.1,49.9*,65.8,27.1,0.4,11.3,x,x
O=C(Nc1ccccc1)Nc1ncc([N+](=O)[O-])s1,8.2,32.7,54.4*,55.6,3.3,-32.5,-99.2,x,x
COC(=O)c1cn[nH]c1NC(=S)Nc1ccc(C)cc1Cl,35.5*,-76.5,50.0*,59.1,10.0,-24.4,-170.1,40.8*,40.7*
COc1cc(CNCc2ccncc2)cc(OC)c1OC,-1.9,x,x,x,x,x,x,x,x
CN=c1scc(C)n1/N=C/c1ccc2c(c1)OCO2,10.9,-21.6,48.9*,62.5,13.6,-22.3,-130.2,x,x
CN=C1S/C(=C\c2cc(C)n(-c3ccccc3F)c2C)C(=O)N1C,49.4*,-0.2,56.3*,58.0,21.7,-23.7,-97.7,65.2*,62.6*

# Assay outcomes as filed in PubChem BioAssay.
